ChEMBL document CHEMBL1255300, “Pharmacodynamics of the antibacterial effect and emergence of resistance to tomopenem, formerly RO4908463/CS-023, in an in vitro pharmacokinetic model of Staphylococcus aureus infection” (Antimicrob Agents Chemother, 2008)
≈ marks a conversion by molar mass, not a printed value. Calls of active or inactive are those of the source. No cut-off for these calls is given here.

Legend:
[1] = test system: Staphylococcus aureus; test: AUBKC (0 to 24 hrs) in methicillin-resistant Staphylococcus aureus 33815 infected in in vitro pharmacokinetic model at 1500 mg, iv every 8 hrs using 10^8 CFU/ml inoculum; assay type: functional
In short: (§1)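 Single-compartment dilutional in vitro PK model at 37°C in 10% Mueller-Hinton broth, stirred, flow 132 ml/h. […] Inoculum 10^6 CFU/ml added 45 min before dosing, or 10^8 CFU/ml run overnight. Viable counts with β-lactamase neutralisation. AUBKC by log-linear trapezoidal rule, at least triplicate.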

[2] = test system: Staphylococcus aureus; test: Antibacterial activity against methicillin-resistant Staphylococcus aureus 33921 in in vitro pharmacokinetic model assessed as viable count at 6 times of MIC; assay type: functional
In short: (§2)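 Preexposure population analysis: time-zero model samples plated on nutrient agar without drug and with drug at multiples of the 10% broth MIC. Growth reported as log CFU/ml, detection limit 2 log10.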

[3] = test system: Staphylococcus aureus; test: Antibacterial activity against methicillin-resistant Staphylococcus aureus 33922 infected in in vitro pharmacokinetic model assessed as time required to 99% killing at 750 mg, iv every 8 hrs using 10^8 CFU/ml inoculum; assay type: functional
[4] = test system: Staphylococcus aureus; test: AUBKC (0 to 48 hrs) in methicillin-resistant Staphylococcus aureus 33922 infected in in vitro pharmacokinetic model at 750 mg, iv every 8 hrs using 10^8 CFU/ml inoculum; assay type: functional; in short: as §1
[5] = test system: Staphylococcus aureus; test: AUBKC (0 to 24 hrs) in methicillin-resistant Staphylococcus aureus 33921 infected in in vitro pharmacokinetic model at 1500 mg, iv every 8 hrs using 10^6 CFU/ml inoculum; assay type: functional; in short: as §1
[6] = test system: Staphylococcus aureus; test: AUBKC (0 to 48 hrs) in against methicillin-resistant Staphylococcus aureus 33815 infected in in vitro pharmacokinetic model at 750 mg, iv every 8 hrs using 10^8 CFU/ml inoculum; assay type: functional; in short: as §1
[7] = test system: Staphylococcus aureus; test: Antibacterial activity against methicillin-resistant Staphylococcus aureus 33827 in in vitro pharmacokinetic model assessed as viable count at 4 times of MIC; assay type: functional
In short: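 Population analysis before drug exposure (time 0). Model samples were plated on nutrient agar without drug and with tomopenem at 2×, 4× and 6× MIC (10% MHB MIC), and growth was recorded as log CFU/ml. Detection limit 2 log10.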

[8] = test system: Staphylococcus aureus; test: Antibacterial activity against methicillin-resistant Staphylococcus aureus 33829 in in vitro pharmacokinetic model assessed as viable count at 2 times of MIC; assay type: functional; in short: as §2
[9] = test system: Staphylococcus aureus; test: Antibacterial activity against methicillin-resistant Staphylococcus aureus 33815 infected in in vitro pharmacokinetic model assessed as time required to 99% killing at 1500 mg, iv every 8 hrs using 10^8 CFU/ml inoculum; assay type: functional
In short: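 T99 and T99.9 were taken as the times for the count to fall 99% or 99.9% from time 0, using serial viable counts over 48 h. Inoculum was 10^8 CFU/ml, grown overnight in the model before dosing.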

[10] = test system: Staphylococcus aureus; test: Antibacterial activity against methicillin-resistant Staphylococcus aureus 33829 by broth dilution method; assay type: functional
In short: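 MIC by CLSI broth dilution, or by broth dilution in 10% Mueller-Hinton broth at nondoubling dilutions.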

[11] = test system: Staphylococcus aureus; test: Antibacterial activity against methicillin-sensitive Staphylococcus aureus 5956 infected in in vitro pharmacokinetic model assessed as reduction in viable count at 750 mg, iv every 8 hrs measured after 12 hrs using 10^6 CFU/ml inoculum; assay type: functional
[12] = test system: Staphylococcus aureus; test: Antibacterial activity against methicillin-resistant Staphylococcus aureus 33815 infected in in vitro pharmacokinetic model assessed as reduction in viable count at 750 mg, iv every 8 hrs measured after 12 hrs using 10^6 CFU/ml inoculum; assay type: functional
In short: (§3)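 Single-compartment dilutional in vitro PK model, 37°C, stirred, in 10% Mueller-Hinton broth. […] Inoculum 10^6 CFU/ml from a 24-h plate culture was added 45 min before dosing. Viable counts by spiral plating on nutrient agar with β-lactamase neutralization. Log change was taken from time 0; detection limit 10^2 CFU/ml; at least triplicate.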

[13] = test system: Staphylococcus aureus; test: T>MIC for 4-log drop in count in methicillin-resistant Staphylococcus aureus 33815 in in vitro pharmacokinetic model after 24 hrs using 10^6 CFU/ml inoculum; assay type: functional
[14] = test system: Staphylococcus aureus; test: Antibacterial activity against methicillin-resistant Staphylococcus aureus 33815 infected in in vitro pharmacokinetic model assessed as reduction in viable count at 1500 mg, iv every 8 hrs measured after 12 hrs using 10^6 CFU/ml inoculum; assay type: functional
In short: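 Log change in viable count from time zero to 12 h, β-lactamase-neutralised spiral plating, detection limit 10^2 CFU/ml, at least triplicate.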

[15] = test system: Staphylococcus aureus; test: Antibacterial activity against methicillin-resistant Staphylococcus aureus 33922 assessed as viable count at 4 times of MIC after 24 hrs using 10^6 CFU/ml inoculum; assay type: functional, organism-based
[16] = test system: Staphylococcus aureus; test: T>MIC for 3-log drop in count in methicillin-resistant Staphylococcus aureus 33922 in in vitro pharmacokinetic model after 24 hrs using 10^6 CFU/ml inoculum; assay type: functional
[17] = test system: Staphylococcus aureus; test: Antibacterial activity against methicillin-resistant Staphylococcus aureus 33820 infected in in vitro pharmacokinetic model assessed as reduction in viable count at 1500 mg, iv every 8 hrs measured after 24 hrs using 10^6 CFU/ml inoculum; assay type: functional; in short: as §3
[18] = test system: Staphylococcus aureus; test: Antibacterial activity against methicillin-sensitive Staphylococcus aureus 5956 infected in in vitro pharmacokinetic model assessed as reduction in viable count at 1500 mg, iv every 8 hrs measured after 24 hrs using 10^6 CFU/ml inoculum; assay type: functional
[19] = test system: Staphylococcus aureus; test: Antibacterial activity against methicillin-resistant Staphylococcus aureus 33820 infected in in vitro pharmacokinetic model assessed as reduction in viable count at 750 mg, iv every 8 hrs measured after 36 hrs using 10^6 CFU/ml inoculum; assay type: functional; in short: as §3
[20] = test system: Staphylococcus aureus; test: AUBKC (0 to 48 hrs) in methicillin-resistant Staphylococcus aureus 33827 infected in in vitro pharmacokinetic model at 750 mg, iv every 8 hrs using 10^6 CFU/ml inoculum; assay type: functional; in short: as §1
[21] = test system: Staphylococcus aureus; test: T>MIC for 4-log drop in count in methicillin-resistant Staphylococcus aureus 33922 in in vitro pharmacokinetic model after 24 hrs using 10^8 CFU/ml inoculum; assay type: functional
[22] = test system: Staphylococcus aureus; test: Antibacterial activity against methicillin-sensitive Staphylococcus aureus 5956 assessed as viable count at 2 times of MIC after 24 hrs using 10^6 CFU/ml inoculum; assay type: functional, organism-based
[23] = test system: Staphylococcus aureus; test: Antibacterial activity against methicillin-resistant Staphylococcus aureus 33922 infected in in vitro pharmacokinetic model assessed as reduction in viable count at 750 mg, iv every 8 hrs measured after 36 hrs using 10^6 CFU/ml inoculum; assay type: functional
[24] = test system: Staphylococcus aureus; test: AUBKC (0 to 24 hrs) in methicillin-resistant Staphylococcus aureus 33829 infected in in vitro pharmacokinetic model at 750 mg, iv every 8 hrs using 10^6 CFU/ml inoculum; assay type: functional; in short: as §1
[25] = test system: Staphylococcus aureus; test: T>MIC for 3-log drop in count in methicillin-sensitive Staphylococcus aureus 5956 in in vitro pharmacokinetic model after 24 hrs using 10^6 CFU/ml inoculum; assay type: functional
In short: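 Dose-ranging: 7–13 simulated regimens per strain giving T>MIC of 0–100% (MIC from 10% MHB), at 106 or 10^8 CFU/ml as stated.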

[26] = test system: Staphylococcus aureus; test: Antibacterial activity against methicillin-resistant Staphylococcus aureus 33827 assessed as viable count at 4 times of MIC after 48 hrs using 10^6 CFU/ml inoculum; assay type: functional, organism-based

`C[C@@H](O)[C@H]1C(=O)N2C(C(=O)O)=C(S[C@H]3C[C@@H](C(=O)N4CC[C@H](NC(=O)CNC(=N)N)C4)N(C)C3)[C@H](C)[C@H]12` [TOMOPENEM] was tested, and the AUBC [1] was 103.5 log10CFU/ml.hr, the log10CFU/ml [2] was < 2 and the Time [3] was 12 h. It also gave an AUBC [4] of 81.5 log10CFU/ml.hr, an AUBC [5] of 32.9 log10CFU/ml.hr and an AUBC [6] of 119 log10CFU/ml.hr. For the same molecule, the log10CFU/ml [7] was <2, the log10CFU/ml [8] was 5.8 and the Time [9] was 16 h. It also gave an MIC [10] of 2 µg/mL (≈ 3.72 µM), a log10CFU/ml [11] of 4.1 and a log10CFU/ml [12] of 4.2. For the same molecule, the “fT>MIC” value [13] was 29.6%, the log10CFU/ml [14] was 4.2 and the Activity [15] was “inactive”. For the same molecule, the “fT>MIC” value [16] was 9.4%, the log10CFU/ml [17] was 4.2 and the log10CFU/ml [18] was 4.4. For the same molecule, the log10CFU/ml [19] was 4.2, the AUBC [20] was 44.9 log10CFU/ml.hr and the “fT>MIC” value [21] was 15%. For the same molecule, the Activity [22] was “inactive”, the log10CFU/ml [23] was 4 and the AUBC [24] was 25 log10CFU/ml.hr. The “fT>MIC” value [25] was 10.1% and the Activity [26] was “inactive”.
